Screening results as filed in PubChem BioAssay.
Most compounds without a hit are left out; they make up all but 7.2% or so of the library.
D1 allo mod – allosteric modulators of human D1 dopamine receptor; HEK293 D1, CRE-luciferase, dopamine EC30 potentiation; actives deviate in either direction; B-score at 10 µM; 5.9% of 58,000 active;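 active = luminescence count or its row- and column-corrected plate score outside the 99.7% band of the plate's sample wells, on either side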
M1 antagonist – antagonists of rat M1 muscarinic receptor | 3.4% of 64,000 active | P08482 | CHO-M1 cells, Fluo-4 calcium, ACh EC80 antagonist mode; hits give low values | B-score at 10 µM | AID 628;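 active = calcium fluorescence response, raw or row-and-column corrected B-score, differing from the plate sample mean either way at a set confidence level, mostly lower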
M1 ag – activates the M1 muscarinic receptor; CHO-M1 cells, Fluo-4 calcium fluorescence, agonist mode; hits give high values; 3% of 64,000 active; AID 626; B-score at 10 µM;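 active = fluorescence rise, raw or as B-score row- and column-corrected plate score, outside the 99.7% band of its plate's samples, either direction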
HEK293 NFkB inh – inhibitors of the PMA/ionomycin-induced NF-kB reporter in HEK293 cells; HEK-293 NF-kB luciferase reporter, luminescence; inhibition, % at 3 µM; 0.21% of 62,000 active;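 active = inhibition above the mean of all tested compounds plus 3 SD, cut at about 40% in these data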;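 also: 0% = stimulated DMSO wells and 100% = 10 µM reference inhibitor 5653914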
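Signal: luciferase luminescence; Material: HEK-293 cells with stable firefly luciferase reporter driven by four HIV NF-kB elements; Probe or stimulus: PMA with ionomycin; Replication: tested once; Times: 1 h compound pretreatment, then 16 h stimulation at 37 °C, 5% CO2; Benchmarks: DMSO and 10 µM reference inhibitor; Evaluation: per-plate % inhibition versus controls.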
hDAT+cocaine – human DAT dopamine uptake with cocaine, either direction; Q01959; LLC-PK1 hDAT cells, [14C]-dopamine uptake with cocaine IC80; actives deviate in either direction; B-score at 10 µM; 1.3% of 110,000 active; AID 449768;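 active = Z score or B-score, a plate-position-corrected score, falls beyond the plate's 99.7% confidence bounds, in either direction; inactive = both scores lie inside the 99.7% bounds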;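 also: scored against the spread of the other compound wells on the same plate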
Target sequence (Q01959 whole entry, looked up): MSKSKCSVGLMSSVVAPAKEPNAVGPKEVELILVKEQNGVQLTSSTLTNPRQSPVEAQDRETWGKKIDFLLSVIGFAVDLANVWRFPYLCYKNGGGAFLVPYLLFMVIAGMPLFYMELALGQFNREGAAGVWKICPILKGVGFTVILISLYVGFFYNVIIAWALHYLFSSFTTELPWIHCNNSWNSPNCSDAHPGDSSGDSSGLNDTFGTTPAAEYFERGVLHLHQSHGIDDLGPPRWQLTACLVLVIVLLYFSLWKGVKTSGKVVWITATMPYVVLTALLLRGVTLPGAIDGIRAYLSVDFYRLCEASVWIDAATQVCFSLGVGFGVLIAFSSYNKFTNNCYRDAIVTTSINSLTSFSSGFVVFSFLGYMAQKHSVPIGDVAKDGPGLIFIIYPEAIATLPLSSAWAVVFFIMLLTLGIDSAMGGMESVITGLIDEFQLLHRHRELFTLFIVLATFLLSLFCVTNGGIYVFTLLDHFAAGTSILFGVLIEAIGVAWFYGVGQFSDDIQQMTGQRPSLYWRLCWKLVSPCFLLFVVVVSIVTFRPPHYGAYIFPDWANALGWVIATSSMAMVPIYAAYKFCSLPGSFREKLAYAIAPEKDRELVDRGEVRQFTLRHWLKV
BAP1 block – blocks human BAP1 ubiquitin-AMC hydrolysis; calls only at 20 µM; 0.48% of 72,000 active; AID 436; Q92560; recombinant BAP1, Ub-AMC hydrolysis fluorescence kinetic; hits give low values;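 active = activity remaining at or below 50% of control, provided the compound also passes the data quality filters; inactive = the rest, including low values that fail the filters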;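 also: 100% = DMSO wells rate and 0% = substrate alone blank rate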
M1 antag conf – confirmation of rat M1 muscarinic receptor antagonists | shares compounds with M1 antagonist | 43% of 1,700 active | AID 677 | CHO-M1 cells, Fluo-4 calcium, ACh EC80 antagonism; hits give low values | calcium response (max-min fluorescence) at 10 µM;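 active = calcium response below the same-plate mean of wells given acetylcholine alone at its 80%-effect dose, minus 3 SD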;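 also: raw fluorescence intensity difference in arbitrary instrument units and not normalized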
mGluR4 antag – acts on human mGluR4 in M1 antagonist selectivity test; shares compounds with M1 antagonist; CHO-mGluR4 calcium flux, Fluo-4 fluorescence, glutamate EC80; hits give low values; 0.9% of 1,700 active; fluorescence response (max-min) at 10 µM;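 active = fluorescence response below the plate's average for near-maximal glutamate wells, less 3 SD of those wells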;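 also: raw unnormalized fluorescence span taken in the window right after glutamate addition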
Starred values were filed as active, the others as inactive; i = inactive; · = no result shown.

SMILES | D1 allo mod | M1 antagonist | M1 ag | HEK293 NFkB inh | hDAT+cocaine | BAP1 block | M1 antag conf | mGluR4 antag
CC1CCCN(c2nc3ccsc3c(=O)s2)C1 (centres undefined) | 3.8* | -7.2* | 0.092 | -7 | -0.63 | i | 273* | 201
CCOc1ccccc1NC(=O)c1c(NC(=O)c2ccccc2Cl)sc2c1CCCC2 | · | · | · | · | · | i | · | ·
CCCOC(=O)c1ccc(Oc2c(-c3ccc(OC)cc3O)n[nH]c2C)cc1 | -0.051 | 1.6 | -0.19 | -8 | -0.25 | i | · | ·
COc1ccc(C(=O)C(OC(=O)c2cc([N+](=O)[O-])ccc2Cl)c2ccccc2)cc1 (centres undefined) | · | · | · | · | · | i | · | ·
CCOC(=O)c1c(-c2ccccc2)csc1NC(C)=O | · | · | · | · | · | i | · | ·
COc1ccc(C(CNC(=O)c2ccc(S(=O)(=O)N3CCOCC3)cc2)N2CCCCC2)cc1 (centres undefined) | -0.21 | -3.2* | -0.69 | 18 | 0.6 | i | 576 | 186
Cn1c(SC2C(=O)CC(C)(C)CC2=O)nnc1-c1ccco1 | -1.5 | -12* | 0.03 | -2 | -0.97 | i | 675 | 199
CC(=O)Nc1cccc2c1C(=O)c1ccccc1C2=O | · | · | · | · | · | i | · | ·
Cc1cc(N2CCOCC2)nc(NCc2ccccc2)n1 | · | -1.8 | -0.6 | 13 | -1.2 | i | · | ·
CCOC(=O)COc1cc2c3c(c(=O)oc2cc1C)CCCC3 | 1.1 | -17* | 1.5 | -10 | -0.45 | · | 119* | 271
COC(=O)CSc1ncccc1-c1nc2ccccc2[nH]1 | -3.6 | -2.3* | -0.52 | 10 | 0.91 | i | 682 | 231
O=C1c2ccccc2C(=O)N1CCc1c[nH]c2ccc(OC(=O)C34CC5CC(CC(C5)C3)C4)cc12 | · | · | · | · | · | i | · | ·
CCN(CC(=O)NC1CCCCC1)S(=O)(=O)c1ccc(Cl)cc1 | -1.4 | -3.2* | -0.44 | 5 | 0.24 | i | 680 | 228
CCOC(=O)c1c(C)[nH]c(C(=O)CSc2nc(C)nc3c2cnn3-c2ccccc2)c1C | · | · | · | · | · | i | · | ·
O=C1CC(N2CCC(c3nc4ccccc4s3)CC2)C(=O)N1 (centres undefined) | -0.29 | -1.7* | 0.048 | -3 | 1.1 | i | 664 | 183
Cc1ccc(C(=O)Nc2ccc(NC(=O)c3ccco3)c(Cl)c2)cc1[N+](=O)[O-] | · | · | · | · | · | i | · | ·
Cc1c2c(nc3c(C(=O)NC4CC4)cnn13)CCCC2 | 1.1 | 0.61 | 1.1 | 3 | 0.48 | i | · | ·
Cc1cc(N2CCOCC2)nc2ccc(NC(=O)CCC(=O)N3CCCCC3)cc12 | -0.16 | -2.6* | -0.0012 | -10 | · | i | 524 | 170
O=C(N/C(=N\O)c1ccccc1)Nc1ccc(Cl)cc1 | -0.039 | -3.5* | -0.36 | 9 | 0.23 | i | 487 | 210
CC1=CC(=C2C(=O)c3ccccc3C2=O)C=C(C)O1 | · | -1.1* | 0.093 | -3 | · | i | 546 | 204
c1ccc2c(N3CCCCC3)nc(N3CCCC3)nc2c1 | -1.3 | -2.6* | 0.0045 | -2 | 0.58 | i | 493* | 167
COc1ccc(-n2nnc3c(=O)n(CC(=O)N4CCCc5ccccc54)cnc32)cc1 | · | -0.12 | 1.2 | -3 | -0.71 | i | · | ·
CC(O)(C#CCN1CCCC1)c1ccccc1 (centres undefined) | -0.29 | -2.3* | -0.93 | 4 | 1.1 | i | 493 | 212
COC(=O)C1CSc2[nH]c(=O)sc2C1c1ccc(O)c(OC)c1 (centres undefined) | · | · | · | · | 2.3 | · | · | ·
COC(=O)c1[nH]c2cccc(OC)c2c1NC(=O)CCN1CCN(c2cccc(Cl)c2)CC1 | · | 0.48 | -1.1 | 22 | 0.028 | i | · | ·
SMILES | D1 allo mod | M1 antagonist | M1 ag | HEK293 NFkB inh | hDAT+cocaine | BAP1 block | M1 antag conf | mGluR4 antag
CCCn1c(SCC(=O)c2cc(OC)ccc2OC)nc2c1c(=O)n(C)c(=O)n2C | 1.7 | -0.063 | -0.41 | 12 | · | i | · | ·
CC(C)C(C(=O)Nc1ccccc1C(N)=O)N1C(=O)c2ccccc2C1=O (centres undefined) | · | · | · | · | · | i | · | ·
CCOCCOC(=O)C1=C(C)NC2=C(C(=O)CC(C)(C)C2)C1c1ccc(C)cc1 (centres undefined) | · | · | · | · | · | i | · | ·
COC(=O)c1sc(N)c(C(=O)OC)c1COC(=O)C1CC(=O)N(Cc2ccco2)C1 (centres undefined) | 0.062 | -0.48 | 0.92 | 8 | 0.22 | i | · | ·
CC1CC(C)CN(CC(C)(C)NS(=O)(=O)c2ccccc2)C1 (centres undefined) | · | -2.6* | 1.5 | 8 | -0.51 | i | 548 | 246
CCN1CCN(CCCNC(=O)c2cc3cc4ccc(OC)cc4nc3o2)CC1 | 0.34 | -3.9* | -0.068 | 13 | 0.98 | · | 563 | 251
CCC(O)(CCN1CCCCC1)c1ccccc1 (centres undefined) | -0.33 | -11* | 0.35 | 10 | -0.014 | i | 111* | 213
CS(=O)(=O)Nc1ccccc1C(=O)Nc1cccc(Cl)c1 | -2.3 | -2.5* | 1.6 | 4 | -1.4 | i | 627 | 187
CC(=O)c1c(-c2ccccc2)nc2nonc2c1N | · | · | · | · | · | i | · | ·
CCOC(=O)Nc1ccc2c(c1)N(C(=O)CCN1CCOCC1)c1ccccc1S2=O (centres undefined) | 0.34 | -10* | -0.61 | 23 | -0.16 | i | 55* | 240
COc1ccc2oc(=O)c(C(=O)N3CCN(C45CC6CC(CC(C6)C4)C5)CC3)cc2c1 | -0.22 | -3* | -0.01 | 10 | · | i | 390 | 209
COc1ccccc1OCC(=O)Nc1oc(-c2ccccc2)c(-c2ccccc2)c1C#N | -0.28 | 0.7 | -1.3 | 20 | -0.015 | · | · | ·
Cc1cc(I)ccc1NC(=O)c1cccc(CSc2nncn2C)c1 | · | · | · | · | · | i | · | ·
NC(=O)c1cc2cc(Br)ccc2oc1=Nc1ccc(Oc2ccccc2)cc1 | · | · | · | · | · | i | · | ·
C=CCc1ccc(OCC(O)CN2CCCCC2C)c(OC)c1 (centres undefined) | · | -2.5* | 0.046 | 12 | 0.7 | i | 574 | 238
CCN(CC)S(=O)(=O)c1ccc(NS(=O)(=O)c2cccc(C)c2)cc1 | 0.52 | -2.6* | -0.13 | 9 | 1.6 | i | 581 | 251
Cc1ccc2c(c1)-c1c(cnn1CC(=O)O)CO2 | 1.5 | -0.54 | 0.31 | 10 | 0.6 | i | · | ·
O=C1c2ccccc2C(=O)N1CCC(=O)N(C1CCCCC1)C1CCCCC1 | · | · | · | · | · | i | · | ·
CN1CCN(Cc2cccc(Oc3ccccc3)c2)CC1 | · | · | · | · | 0.49 | · | · | ·
Cn1c(=O)n(CCOc2ccccc2Cl)c2ccccc21 | 0.19 | -3.5* | 1.1 | 4 | 0.012 | i | 392* | 214
Cc1nc2sccn2c(=O)c1CCN1CCC(=C(c2ccccc2)c2ccc(F)cc2)CC1 | -3.4 | -10* | 0.65 | · | -3.5* | i | 138* | 209
O=c1cc(-c2cccc([N+](=O)[O-])c2)c2ccc(OCc3ccc(F)cc3)cc2o1 | · | · | · | · | · | i | · | ·
CCN(CC)CCOC(=O)C12CC3CC(CC(C3)C1)C2 | 0.034 | -16* | -2.5 | 4 | 0.009 | i | 173* | 175
CN(C)CCCOC(=O)C1c2ccccc2Oc2ccccc21 | · | -12* | -1.1 | · | -0.045 | i | 22* | 243
